The values that follow come from ChEMBL document CHEMBL3272145, “Synthesis and some pharmacological properties of the 23-peptide 15-lysine-secretin-(5--27). Special role of the residue in position 15 in biological activity of the vasoactive intestinal polypeptide” (1978).

Activity calls are given as the source filed them. No cut-off for these calls is given here.

Test [1] is described as follows: Vasolrelaxant activity in guinea pig lung. The test is classed as functional. The conditions noted are these: Cavia porcellus.
Test [2] is filed under the species Cavia porcellus. Kind of test: Apparent binding affinity to VIP receptor in guinea pig acinar cells assessed as inhibition of VIP-induced cAMP accumulation measured as concentration required to occupy 50% of receptor. Format: cell-based. Summed up: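 Dispersed acinar cells from guinea pig pancreas. Apparent affinity for the VIP-preferring receptor was calculated from the fragment's ability to inhibit the cAMP increase caused by 10^-9 M VIP. Values are means (±1 SD) from three separate experiments.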
On the technique in general: Cyclic AMP is a second messenger, typically raised through Gs and lowered through Gi signalling.

Test [3] in a line: Vasolrelaxant activity in rat gastric fundus. The conditions noted are these: Stomach. The test is classed as functional, tissue-based.
The species entered for test [4] is Cavia porcellus. Kind of test: Apparent binding affinity to secretin receptor in guinea pig acinar cells assessed as inhibition of secretin-induced cAMP accumulation measured as concentration required to occupy 50% of receptor. Format: cell-based. The gist of the method: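 Dispersed acinar cells from guinea pig pancreas. Apparent affinity for the secretin-preferring receptor was calculated from the fragment's ability to inhibit the cAMP increase caused by 10^-9 M secretin. Values are means (±1 SD) from three separate experiments.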

For test [5], the species on record is Cavia porcellus. Kind of test: Vasolrelaxant activity in guinea pig trachea. Format: functional, tissue-based.
Test [6] deals with Rattus norvegicus. Kind of test: Induction of pancreatic secretory flow in iv dosed rat measured per 10 mins per gram wet weight of pancreas. The test is classed as functional.
The test system of test [7] is Rattus norvegicus. Kind of test: Induction of pancreatic secretory flow in iv dosed rat measured per 10 mins per gram wet weight of pancreas relative to secretin. Format: functional.
For test [8], the species on record is Rattus norvegicus. Kind of test: Effect on exocrine pancreatic secretion in rat. Format: functional, organism-based.

As for H-TFTSELSRLRDSARLQRLLQGLV-NH2, the result (in test [1]; in test [3]; in the test listed under Cavia porcellus [5]) was Active. The Activity in the test listed under Cavia porcellus [2] was determined as 46 ×10⁻⁷ M; in the test listed under Cavia porcellus [4] it was 2.3 ×10⁻⁷ M.

Take `CC[C@H](C)[C@H](NC(=O)[C@H](CO)NC(=O)[C@H](CC(N)=O)NC(=O)[C@H](CC(C)C)NC(=O)[C@H](Cc1ccc(O)cc1)NC(=O)[C@H](CCCCN)NC(=O)[C@H](CCCCN)NC(=O)[C@@H](NC(=O)[C@H](C)NC(=O)[C@H](CCSC)NC(=O)[C@H](CCC(N)=O)NC(=O)[C@H](CCCCN)NC(=O)[C@H](CCCN=C(N)N)NC(=O)[C@H](CC(C)C)NC(=O)[C@H](CCCN=C(N)N)NC(=O)[C@@H](NC(=O)[C@H](Cc1ccc(O)cc1)NC(=O)[C@H](CC(N)=O)NC(=O)[C@H](CC(=O)O)NC(=O)[C@@H](NC(=O)[C@H](Cc1ccccc1)NC(=O)[C@@H](NC(=O)[C@H](C)NC(=O)[C@H](CC(=O)O)NC(=O)[C@H](CO)NC(=O)[C@@H](N)Cc1c[nH]cn1)C(C)C)[C@@H](C)O)[C@@H](C)O)C(C)C)C(=O)N[C@@H](CC(C)C)C(=O)N[C@@H](CC(N)=O)C(N)=O`: the result (in test [1]; in test [3]; in the test listed under Cavia porcellus [5]) was Active.

Take SECRETIN: the result with Rattus norvegicus [6] was Active.

One may read the Emax as the maximal effect, on the per cent scale that the assay sets. Regarding H-TFTSELSRLRKSARLQRLLQGLV-NH2, the result (in test [1]; in test [3]; in the test filed under Cavia porcellus [5]) was Active. In the test on Rattus norvegicus [7], this compound registered an Emax of 20%. Further, in the test listed under Rattus norvegicus [8], the outcome was inactive. The results for the Activity in the test on Rattus norvegicus [6], in the test listed under Cavia porcellus [2] and in the test filed under Cavia porcellus [4] were 12.9 µL, 10 ×10⁻⁷ M and 12 ×10⁻⁷ M, respectively.

On to H-TFTSELSRLRNSARLQRLLQGLV-NH2, for which the outcome in the test listed under Rattus norvegicus [8] was inactive. Moreover, the outcome in the test with Rattus norvegicus [6] was Active. Also, the results for the Activity in the test listed under Cavia porcellus [2] and in the test filed under Cavia porcellus [4] were 8 ×10⁻⁷ M and 1.9 ×10⁻⁷ M, respectively.
